Data: ChEMBL document CHEMBL3585281, “Antibacterial Labdane Diterpenoids from Vitex vestita” (2015)
Converted amounts (≈) assume the structure as drawn.

Key:
Format in all cases: functional
[1] = test system: Staphylococcus intermedius; assay: Antibacterial activity against Staphylococcus intermedius N987 after 18 hrs by agar dilution method; conditions: N987, 18 h
Summary of the method: (§1)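 Agar-dilution MIC against Gram-positive strains. Compounds in DMSO, geometric dilutions giving final 100−0.75 mg/L in Mueller Hinton agar. Strains grown 18 h at 37 °C in trypticase soy broth, diluted in sterile water, spotted by Steers inoculator (about 1000 UFC/spot). Plates incubated 18 h at 37 °C; DMSO blank; ofloxacin positive control. MIC = lowest concentration with no visible growth.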

Enterococcus durans = assay: Antibacterial activity against Enterococcus durans CIP 104999 after 18 hrs by agar dilution method; conditions: CIP 104999, 18 h; summary of the method: as §1
[2] = test system: Enterococcus casseliflavus; assay: Antibacterial activity against Enterococcus casseliflavus N487 after 18 hrs by agar dilution method; conditions: N487, 18 h; summary of the method: as §1
Enterococcus faecium [3] = assay: Antibacterial activity against Enterococcus faecium N507 after 18 hrs by agar dilution method; conditions: N507, 18 h; summary of the method: as §1
Enterococcus faecalis [4] = assay: Antibacterial activity against Enterococcus faecalis N518 after 18 hrs by agar dilution method; conditions: N518, 18 h; summary of the method: as §1
Enterococcus faecium [5] = assay: Antibacterial activity against Enterococcus faecium CIP 103014 after 18 hrs by agar dilution method; conditions: CIP 103014, 18 h; summary of the method: as §1
Listeria innocua = assay: Antibacterial activity against Listeria innocua E044 after 18 hrs by agar dilution method; conditions: E044, 18 h; summary of the method: as §1
Bacillus spizizenii = assay: Antibacterial activity against Bacillus subtilis ATCC 6633 after 18 hrs by agar dilution method; conditions: ATCC 6633, 18 h; summary of the method: as §1
Listeria monocytogenes [6] = assay: Antibacterial activity against Listeria monocytogenes N851 after 18 hrs by agar dilution method; conditions: N851, 18 h; summary of the method: as §1
Enterococcus faecium [7] = assay: Antibacterial activity against Enterococcus faecium N490 after 18 hrs by agar dilution method; conditions: N490, 18 h; summary of the method: as §1
[8] = test system: Staphylococcus saprophyticus; assay: Antibacterial activity against Staphylococcus saprophyticus E260 after 18 hrs by agar dilution method; conditions: E260, 18 h; summary of the method: as §1
Corynebacterium striatum = assay: Antibacterial activity against Corynebacterium striatum N840 after 18 hrs by agar dilution method; conditions: N840, 18 h; summary of the method: as §1
Bacillus cereus [9] = assay: Antibacterial activity against Bacillus cereus N349 after 18 hrs by agar dilution method; conditions: N349, 18 h; summary of the method: as §1
Bacillus cereus [10] = assay: Antibacterial activity against Bacillus cereus CIP 6624 after 18 hrs by agar dilution method; conditions: CIP 6624, 18 h; summary of the method: as §1
[11] = test system: Enterococcus casseliflavus; assay: Antibacterial activity against Enterococcus casseliflavus CIP 103018 after 18 hrs by agar dilution method; conditions: CIP 103018, 18 h; summary of the method: as §1
Enterococcus faecium [12] = assay: Antibacterial activity against Enterococcus faecium N733 after 18 hrs by agar dilution method; conditions: N733, 18 h; summary of the method: as §1
Staphylococcus aureus [13] = assay: Antibacterial activity against Staphylococcus aureus CIP 5710 after 18 hrs by agar dilution method; conditions: CIP 5710, 18 h; summary of the method: as §1
Staphylococcus aureus [14] = assay: Antibacterial activity against Staphylococcus aureus CIP 53156 after 18 hrs by agar dilution method; conditions: CIP 53156, 18 h; summary of the method: as §1
Bacillus cereus [15] = assay: Antibacterial activity against Bacillus cereus N258 after 18 hrs by agar dilution method; conditions: N258, 18 h; summary of the method: as §1
Staphylococcus aureus [16] = assay: Antibacterial activity against Staphylococcus aureus CIP 7625 after 18 hrs by agar dilution method; conditions: CIP 7625, 18 h; summary of the method: as §1
Enterococcus faecium [17] = assay: Antibacterial activity against Enterococcus faecium CIP 107387 after 18 hrs by agar dilution method; conditions: CIP 107387, 18 h; summary of the method: as §1
Staphylococcus aureus [18] = assay: Antibacterial activity against Staphylococcus aureus CIP 53154 after 18 hrs by agar dilution method; conditions: CIP 53154, 18 h; summary of the method: as §1
Enterococcus faecalis [19] = assay: Antibacterial activity against Enterococcus faecalis CIP 104676 after 18 hrs by agar dilution method; conditions: CIP 104676, 18 h; summary of the method: as §1
Staphylococcus aureus [20] = assay: Antibacterial activity against Staphylococcus aureus CRBIP 2121 after 18 hrs by agar dilution method; conditions: CRBIP 2121, 18 h; summary of the method: as §1
Staphylococcus aureus [21] = assay: Antibacterial activity against Staphylococcus aureus ATCC 9144 oxford after 18 hrs by agar dilution method; summary of the method: as §1
Enterococcus faecium [22] = assay: Antibacterial activity against Enterococcus faecium N823 after 18 hrs by agar dilution method; conditions: N823, 18 h; summary of the method: as §1
Enterococcus gallinarum [23] = assay: Antibacterial activity against Enterococcus gallinarum N492 after 18 hrs by agar dilution method; conditions: N492, 18 h; summary of the method: as §1
Listeria monocytogenes [24] = assay: Antibacterial activity against Listeria monocytogenes N783 after 18 hrs by agar dilution method; conditions: N783, 18 h; summary of the method: as §1
Enterococcus avium = assay: Antibacterial activity against Enterococcus avium CIP 104053 after 18 hrs by agar dilution method; conditions: CIP 104053, 18 h; summary of the method: as §1
Enterococcus gallinarum [25] = assay: Antibacterial activity against Enterococcus gallinarum CIP 105985 after 18 hrs by agar dilution method; conditions: CIP 105985, 18 h; summary of the method: as §1
Streptococcus agalactiae = assay: Antibacterial activity against Streptococcus agalactiae CIP 103227 after 18 hrs by agar dilution method; conditions: ATCC 13813, 18 h; summary of the method: as §1
Enterococcus faecalis [26] = assay: Antibacterial activity against Enterococcus faecalis N491 after 18 hrs by agar dilution method; conditions: N491, 18 h; summary of the method: as §1
[27] = test system: Staphylococcus epidermidis; assay: Antibacterial activity against Staphylococcus epidermidis CIP 53124 after 18 hrs by agar dilution method; conditions: CIP 53124, 18 h; summary of the method: as §1
Mammaliicoccus sciuri = assay: Antibacterial activity against Staphylococcus sciuri N993 after 18 hrs by agar dilution method; conditions: N993, 18 h; summary of the method: as §1
[28] = test system: Staphylococcus haemolyticus; assay: Antibacterial activity against Staphylococcus haemolyticus CIP 8156 after 18 hrs by agar dilution method; conditions: CIP 8156, 18 h; summary of the method: as §1
Staphylococcus aureus [29] = assay: Antibacterial activity against Staphylococcus aureus CIP 483 after 18 hrs by agar dilution method; conditions: CIP 483, 18 h; summary of the method: as §1
Enterococcus faecalis [30] = assay: Antibacterial activity against Enterococcus faecalis N520 after 18 hrs by agar dilution method; conditions: N520, 18 h; summary of the method: as §1
Enterococcus hirae = assay: Antibacterial activity against Enterococcus hirae CIP 5855 after 18 hrs by agar dilution method; conditions: CIP 5855, 18 h; summary of the method: as §1
Enterococcus gallinarum [31] = assay: Antibacterial activity against Enterococcus gallinarum N489 after 18 hrs by agar dilution method; conditions: N489, 18 h; summary of the method: as §1
[32] = test system: Staphylococcus saprophyticus; assay: Antibacterial activity against Staphylococcus saprophyticus CIP 76125 after 18 hrs by agar dilution method; conditions: CIP 76125, 18 h; summary of the method: as §1
Bacillus cereus [33] = assay: Antibacterial activity against Bacillus cereus N190 after 18 hrs by agar dilution method; conditions: N190, 18 h; summary of the method: as §1
[34] = test system: Staphylococcus lugdunensis; assay: Antibacterial activity against Staphylococcus lugdunensis ATCC 43809 after 18 hrs by agar dilution method; conditions: ATCC 43809, 18 h; summary of the method: as §1
Listeria monocytogenes [35] = assay: Antibacterial activity against Listeria monocytogenes CIP 103575 after 18 hrs by agar dilution method; conditions: CIP 103575, 18 h; summary of the method: as §1
Listeria monocytogenes [36] = assay: Antibacterial activity against Listeria monocytogenes N836 after 18 hrs by agar dilution method; conditions: N836, 18 h; summary of the method: as §1
Enterococcus faecalis [37] = assay: Antibacterial activity against Enterococcus faecalis CIP 103214 after 18 hrs by agar dilution method; conditions: CIP 103214, 18 h; summary of the method: as §1
Staphylococcus aureus [38] = assay: Antibacterial activity against Staphylococcus aureus ATCC 25923 after 18 hrs by agar dilution method; conditions: ATCC 25923, 18 h; summary of the method: as §1

Work on `CC1COc2c(N3CCN(C)CC3)c(F)cc3c(=O)c(C(=O)O)cn1c23` (stereo unspecified) [OFLOXACIN] yielded an MIC [1] of 89 µM (≈ 32.2 µg/mL), an MIC (Enterococcus durans) of 1.4 µM (≈ 0.506 µg/mL) and an MIC [2] of 11 µM (≈ 3.98 µg/mL). It also gave an MIC (Enterococcus faecium [3]) of 354 µM (≈ 128 µg/mL), an MIC (Enterococcus faecalis [4]) of 11 µM (≈ 3.98 µg/mL) and an MIC (Enterococcus faecium [5]) of 22 µM (≈ 7.95 µg/mL). It also gave an MIC (Listeria innocua) of 11 µM (≈ 3.98 µg/mL), an MIC (Bacillus spizizenii) of at most 0.2 µM and an MIC (Listeria monocytogenes [6]) of 6 µM (≈ 2.17 µg/mL). It also gave an MIC (Enterococcus faecium [7]) of 6 µM (≈ 2.17 µg/mL), an MIC [8] of 3 µM (≈ 1.08 µg/mL) and an MIC (Corynebacterium striatum) of over 354 µM. It also gave an MIC (Bacillus cereus [9]) of 1.4 µM (≈ 0.506 µg/mL), an MIC (Bacillus cereus [10]) of 0.7 µM (≈ 0.253 µg/mL) and an MIC [11] of 11 µM (≈ 3.98 µg/mL). The MIC (Enterococcus faecium [12]) was over 354 µM, the MIC (Staphylococcus aureus [13]) was 0.7 µM (≈ 0.253 µg/mL) and the MIC (Staphylococcus aureus [14]) was 0.7 µM (≈ 0.253 µg/mL). The MIC (Bacillus cereus [15]) was 0.7 µM (≈ 0.253 µg/mL), the MIC (Staphylococcus aureus [16]) was 1.4 µM (≈ 0.506 µg/mL) and the MIC (Enterococcus faecium [17]) was 177 µM (≈ 64 µg/mL). It also gave an MIC (Staphylococcus aureus [18]) of 0.7 µM (≈ 0.253 µg/mL), an MIC (Enterococcus faecalis [19]) of 3 µM (≈ 1.08 µg/mL) and an MIC (Staphylococcus aureus [20]) of 177 µM (≈ 64 µg/mL). For the same molecule, the MIC (Staphylococcus aureus [21]) was 0.7 µM (≈ 0.253 µg/mL), the MIC (Enterococcus faecium [22]) was 354 µM (≈ 128 µg/mL) and the MIC (Enterococcus gallinarum [23]) was 11 µM (≈ 3.98 µg/mL). The MIC (Listeria monocytogenes [24]) was 6 µM (≈ 2.17 µg/mL), the MIC (Enterococcus avium) was 6 µM (≈ 2.17 µg/mL) and the MIC (Enterococcus gallinarum [25]) was 11 µM (≈ 3.98 µg/mL). For the same molecule, the MIC (Streptococcus agalactiae) was 1.4 µM (≈ 0.506 µg/mL), the MIC (Enterococcus faecalis [26]) was 6 µM (≈ 2.17 µg/mL) and the MIC [27] was 1.4 µM (≈ 0.506 µg/mL). For the same molecule, the MIC (Mammaliicoccus sciuri) was 3 µM (≈ 1.08 µg/mL), the MIC [28] was 0.7 µM (≈ 0.253 µg/mL) and the MIC (Staphylococcus aureus [29]) was 0.7 µM (≈ 0.253 µg/mL). For the same molecule, the MIC (Enterococcus faecalis [30]) was 354 µM (≈ 128 µg/mL), the MIC (Enterococcus hirae) was 3 µM (≈ 1.08 µg/mL) and the MIC (Enterococcus gallinarum [31]) was 6 µM (≈ 2.17 µg/mL). The MIC [32] was 3 µM (≈ 1.08 µg/mL), the MIC (Bacillus cereus [33]) was 0.7 µM (≈ 0.253 µg/mL) and the MIC [34] was 3 µM (≈ 1.08 µg/mL). The MIC (Listeria monocytogenes [35]) was 6 µM (≈ 2.17 µg/mL), the MIC (Listeria monocytogenes [36]) was 6 µM (≈ 2.17 µg/mL) and the MIC (Enterococcus faecalis [37]) was 3 µM (≈ 1.08 µg/mL). It also gave an MIC (Staphylococcus aureus [38]) of 1.4 µM (≈ 0.506 µg/mL).
